Source: PubChem BioAssay
This is a sample that favours compounds with a hit; in the whole collection about 2% have one here.
DAGLB inh: blocks human DAGLB lipase activity; Q8NCG7; HEK293T DAGLB membrane lysate, EnzChek fluorogenic substrate; inhibition, % at 5.17 µM; 340,000 tested, 0.059% active; in the data active means inhibition above about 34%
ABCB6 inh 2: blocks the human ABCB6 transporter. Q9NP58. K562-ABCB6 porphyrin accumulation, flow cytometry, 1 h; hits give low values. fluorescence ratio to DMSO, % at 10 µM. 360,000 tested, 0.19% active;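 active means fluorescence ratio to DMSO below 75%, the collection mean minus 3 SD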;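 further: signal is porphyrin accumulated inside mitochondria; lower ratio means ABCB6 inhibition with less porphyrin fluorescence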
VLA-4 inh: inhibition in a human VLA-4 binding assay. P13612. VLA-4 expressing cells, ligand binding flow cytometry. inhibition, % (about 7 µM as worked out from the volumes in the protocol). 330,000 tested, 0.2% active; in the data active means inhibition above about 50%
Target sequence (P13612 whole entry, looked up): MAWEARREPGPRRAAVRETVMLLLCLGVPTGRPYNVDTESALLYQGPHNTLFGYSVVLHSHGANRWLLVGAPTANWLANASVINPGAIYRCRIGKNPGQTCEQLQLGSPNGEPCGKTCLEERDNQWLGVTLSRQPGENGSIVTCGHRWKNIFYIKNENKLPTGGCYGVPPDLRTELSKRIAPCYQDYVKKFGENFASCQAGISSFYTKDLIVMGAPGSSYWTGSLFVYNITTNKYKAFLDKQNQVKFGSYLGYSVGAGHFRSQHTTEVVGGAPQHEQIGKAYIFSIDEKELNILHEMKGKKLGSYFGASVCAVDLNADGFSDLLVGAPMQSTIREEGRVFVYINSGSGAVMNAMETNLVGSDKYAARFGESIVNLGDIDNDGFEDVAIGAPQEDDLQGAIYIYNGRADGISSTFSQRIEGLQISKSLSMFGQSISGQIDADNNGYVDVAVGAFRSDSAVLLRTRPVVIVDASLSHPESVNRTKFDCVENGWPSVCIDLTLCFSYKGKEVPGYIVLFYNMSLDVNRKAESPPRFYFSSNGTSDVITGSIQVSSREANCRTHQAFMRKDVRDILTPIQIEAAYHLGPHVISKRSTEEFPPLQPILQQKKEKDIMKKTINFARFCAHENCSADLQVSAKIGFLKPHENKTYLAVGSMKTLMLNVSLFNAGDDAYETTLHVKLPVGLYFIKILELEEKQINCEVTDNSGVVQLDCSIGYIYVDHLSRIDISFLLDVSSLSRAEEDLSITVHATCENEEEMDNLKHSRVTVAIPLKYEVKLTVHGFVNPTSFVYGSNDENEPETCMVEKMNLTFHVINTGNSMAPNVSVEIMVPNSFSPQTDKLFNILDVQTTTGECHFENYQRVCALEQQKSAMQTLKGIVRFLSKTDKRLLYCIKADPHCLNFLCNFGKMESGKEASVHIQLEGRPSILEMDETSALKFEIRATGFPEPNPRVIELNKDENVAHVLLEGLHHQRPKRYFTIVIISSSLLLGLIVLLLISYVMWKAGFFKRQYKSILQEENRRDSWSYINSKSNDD
MT1-MMP act inh: inhibitors of human MT1-MMP activation | HT1080 RFP-PRO-GFP cells, GFP/RFP ratio fluorescence, overnight; percent of plate control window, DMSO zero | GFP/RFP ratio change, % at 20 µM | 360,000 tested, 0.061% active | AID 651647;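 active means GFP/RFP ratio change of at least 30% with cell ATP level not reduced by more than half and red fluorescence within 50% of control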
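Test system: HT1080 cells expressing an RFP-PRO-GFP fluorescent reporter construct / Compound dosing: single-point 20 µM compound, 1% DMSO / Schedule: cells overnight before dosing, compound overnight, 37 °C, 5% CO2 / Evaluation: GFP/RFP fluorescence ratio / Control set: DMSO and RFP-L50D-GFP cell wells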
FGF22 binding: shifts melting point of recombinant human FGF22; recombinant FGF22 thermal shift, SYPRO orange fluorescence; percent of sucrose octasulfate shift, DMSO zero; activity (Tm shift, normalised), % at 9.99 µM; 340,000 tested, 1.5% active; AID 651658;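 active means mean Tm shift, scaled 0 neutral to 100 positive control, at about 1.3% or above, every replicate too, limit read from the data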
Exocytosis inh: blocks lytic granule exocytosis; 360,000 tested, 0.66% active; inhibition, % at 10 µM; TALL-104 LAMP-1 surface exposure, flow cytometry; cells stimulated with thapsigargin and PMA;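 active means inhibition above about 55%, limit read from the data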
Hits are given with their value; – = inactive; · = no result given.

SMILES	DAGLB inh	ABCB6 inh 2	VLA-4 inh	MT1-MMP act inh	FGF22 binding	Exocytosis inh
COc1ccc(OC)c2sc(N(CCCN(C)C)C(=O)CCS(=O)(=O)c3ccccc3)nc12	–	–	–	–	–	–
Nc1n[nH]c2cc(=O)n(-c3cccc(C(F)(F)F)c3)nc12	–	–	–	–	43	–
Cc1occc1-c1n[nH]c(=S)n1C	–	–	–	–	43	–
COc1cc(/C=N/NC(=O)c2cccnc2)ccc1OC(=O)c1ccc([N+](=O)[O-])cc1	–	–	–	–	–	76.0
O=C(CCc1nc2ccccc2c(=O)[nH]1)Nc1nc(-c2cccs2)cs1	–	–	–	–	–	–
CCOc1ccccc1CNS(=O)(=O)c1ccc2c(c1)C(C)(C)C(=O)N2C	–	–	–	–	–	–
CC(C)(C)N1NC2(CCCCC2)NC1=S	–	–	–	–	43	–
COc1cc(/C=C/C(=O)OCC(=O)c2ccc(OC(F)F)cc2)ccc1O	–	–	–	–	–	67
CC(C)NC(=O)N(C)C[C@@H]1Oc2ccc(NC(=O)NC3CCCCC3)cc2CC(=O)N([C@@H](C)CO)C[C@@H]1C	·	·	·	·	–	·
O=C(NCCc1nc2ccccc2[nH]1)/C(=C/c1ccco1)NC(=O)c1ccco1	–	–	–	–	·	–
COc1ccc(/C=N/NC(=O)CN(c2ccc(OC)cc2)S(=O)(=O)c2ccccc2)cc1	–	–	–	–	–	–
O=C(NCCCN1CCCC1)c1ccc2c(c1)N(Cc1ccc(F)cc1)C(=O)c1ccccc1S2=O (centres undefined)	–	–	–	–	–	–
COCC(=O)Nc1ccc2c(c1)[C@@H]1C[C@H](CC(=O)NC3CCCCC3)O[C@H](CO)[C@@H]1O2	·	·	·	·	–	·
Cn1c(O)c(C2=c3ccccc3=NC2=O)[nH]c1=S	–	–	–	–	·	–
Cc1cccn2c(=O)c(C=NCCO)c(Nc3ccc(Cl)cc3)nc12	·	·	–	·	44	·
O=C(/C=C/c1ccco1)NC(=S)Nc1ccccc1	–	–	–	–	–	–
CN1CCN(c2ccc(NC(=O)c3ccc(-c4ccc(Br)cc4)o3)cc2)CC1	–	–	–	–	–	75.8
O=C(Nc1ccc2nn(-c3ccccc3)nc2c1)c1cccnc1	–	–	–	–	·	–
COc1cc(CC(=O)NC2CCCc3ccccc32)cc(OC)c1OC (centres undefined)	–	–	–	–	–	60
C[C@H](CO)N1C[C@H](C)[C@H](CN(C)C(=O)Cc2ccccn2)Oc2cc(-c3cccc(C(=O)N(C)C)c3)ccc2S1(=O)=O	·	·	·	·	–	·
C[C@@H]1CN([C@@H](C)CO)C(=O)c2cc(NC(=O)C3CCCCC3)ccc2O[C@@H]1CN(C)CC1CCCCC1	·	·	·	·	–	·
CCCNC(=O)N1C[C@@H](O)COC[C@@H]2O[C@H](CC(=O)N3CCC(Cc4ccccc4)CC3)CC[C@H]21	·	·	·	·	–	·
NC(N)=NC(N)=Nc1ccc2ccccc2c1	–	–	–	–	44	–
COc1ccccc1CC(=O)NC1CCCc2ccccc21 (centres undefined)	–	–	–	–	–	–
NC1=NC(=O)/C(=C/c2cc(Br)c(O)c(Br)c2)S1	–	–	–	–	2.0	–
SMILES	DAGLB inh	ABCB6 inh 2	VLA-4 inh	MT1-MMP act inh	FGF22 binding	Exocytosis inh
COc1ccc(C(=O)N/N=C\c2ccoc2)cc1	–	–	–	–	–	–
Cc1cccc(C)c1-n1cccc1/C=C1/C(=N)N2C(=NC1=O)SN=C2S(C)(=O)=O	–	–	–	–	44	–
Cc1ccc(S(=O)(=O)Nc2ccc3c(c2)C(=O)N([C@@H](C)CO)C[C@H](C)[C@H](CN(C)C(=O)Nc2c(C)noc2C)OCCCC[C@H](C)O3)cc1	·	·	·	·	–	·
CCCN1CCC(NC(=S)Nc2ccc([N+](=O)[O-])cc2)CC1	–	–	–	–	–	86
C[C@H](CO)N1C[C@H](C)[C@H](CN(C)C(=O)CCC(F)(F)F)OCCCC[C@H](C)Oc2ccc(NC(=O)NC3CCCCC3)cc2C1=O	·	·	·	·	–	·
CCCC(O)C#Cc1cnc2c(c1)C(=O)N([C@H](C)CO)C[C@H](C)[C@H](CN(C)C(=O)NC1CCCCC1)O2 (some centres undefined)	·	·	·	·	–	·
COc1ccc(N2c3ccccc3CN(Cc3ccccc3)CC2Cc2cc(OC)c(OC)c(OC)c2)cc1 (centres undefined)	–	–	·	–	44	–
Cc1ccccc1S(=O)(=O)N[C@@H]1CC[C@@H](CCNS(=O)(=O)c2cccc(F)c2)O[C@@H]1CO	·	·	·	·	–	·
Cc1ccc(S(=O)(=O)Nc2ccc3c(c2)C(=O)N([C@@H](C)CO)C[C@H](C)[C@@H](CN(C)C(=O)Nc2c(C)noc2C)O3)cc1	·	·	·	·	–	·
Clc1ccc(C2=NNC(=NCC3CCCO3)SC2)cc1 (centres undefined)	–	–	–	–	43.2	–
Cc1noc(C)c1NC(=O)Nc1ccc2c(c1)CC(=O)N([C@@H](C)CO)C[C@@H](C)[C@H](CN(C)C(=O)Nc1ccccc1)O2	·	·	·	·	–	·
COc1ccc(C(=O)/C(=C\c2ccco2)N2C=CC=CC2=C(C#N)C#N)cc1	–	–	–	–	·	64.9
O=C(Nc1ccccc1C(=O)N/N=C/c1ccncc1)c1ccccc1	–	–	–	–	44	–
C[C@H](O)C#Cc1ccc2c(c1)O[C@H](CN(C)C(=O)CN(C)C)[C@@H](C)CN([C@@H](C)CO)S2(=O)=O	·	·	·	·	–	·
Cc1ccc([N+](=O)[O-])cc1S(=O)(=O)n1ccnc1C	–	–	–	–	43	–
O=C(NCc1ccc(F)cc1)c1cc(-c2cccs2)on1	–	–	–	–	·	–
O=S(=O)(c1ccc(N2CCN(S(=O)(=O)c3ccccc3)CC2)nc1)N1CCCC1	–	–	–	–	43	–
COc1ccc(-c2cc(C)nc(SCc3cccc(C(=O)O)c3)n2)cc1	–	–	–	–	–	–
C[C@@H]1CN([C@H](C)CO)C(=O)c2cc(NC(=O)Nc3ccc(F)cc3)ccc2O[C@@H](C)CCCCO[C@@H]1CN(C)C(=O)c1ccccc1	·	·	·	·	1.4	·
COC(CNC(=O)C1CCCN(S(=O)(=O)c2c(C)noc2/C=C/c2cccs2)C1)OC (centres undefined)	–	–	–	–	1.4	–
O=C(O)C1CCCCC1C(=O)Nc1nc(-c2ccc(Cl)s2)cs1 (centres undefined)	–	–	–	–	43	–
